Source: PubChem
Most compounds without a hit are left out; they make up all but 3% or so of the library.
HIF act = HIF pathway transcriptional activators, primary screen, cell-based, U2OS HRE-luciferase, luminescence; U2OS HRE-luciferase reporter; normalized: DMSO 0%, desferrioxamine 100%; activation, % at 7.5 µM (by protocol); hit rate 0.32% among 300,000;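 active means mean activation of at least 10% of the iron chelator positive control signal, with at least half of replicates also reaching 10%; inconclusive means mean and replicate majority disagree about reaching 10%; inactive means mean and most replicates under 10%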
V-ATPase pH = regulators of yeast V-ATPase proton pumping, primary screen, pHLuorin cytosolic pH fluorescence. S. cerevisiae. response, % at 10 µM. hit rate 0.37% among 350,000. AID 504577, 2011; in the data active means response mostly above about 7.3%, no sharp cut-off; inactive means mostly below about 5.4%; further: actives read high
NRP1-CendR mod = modulators of CendR peptide binding to NRP-1, primary screen, biochemical, fluorescence polarization, uHTS; Neuropilin-1 (Homo sapiens), O14786; FAM-RPARPAR peptide binding to NRP-1; inhibition, % at 25 µM; hit rate 0.85% among 360,000; AID 602438, 2012;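 active means inhibition or corrected inhibition above about 18%, plus a signal ratio from 0.5 to 1.5, limit read from the data, passing the limit was not always enough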
Target sequence (O14786 whole entry, looked up): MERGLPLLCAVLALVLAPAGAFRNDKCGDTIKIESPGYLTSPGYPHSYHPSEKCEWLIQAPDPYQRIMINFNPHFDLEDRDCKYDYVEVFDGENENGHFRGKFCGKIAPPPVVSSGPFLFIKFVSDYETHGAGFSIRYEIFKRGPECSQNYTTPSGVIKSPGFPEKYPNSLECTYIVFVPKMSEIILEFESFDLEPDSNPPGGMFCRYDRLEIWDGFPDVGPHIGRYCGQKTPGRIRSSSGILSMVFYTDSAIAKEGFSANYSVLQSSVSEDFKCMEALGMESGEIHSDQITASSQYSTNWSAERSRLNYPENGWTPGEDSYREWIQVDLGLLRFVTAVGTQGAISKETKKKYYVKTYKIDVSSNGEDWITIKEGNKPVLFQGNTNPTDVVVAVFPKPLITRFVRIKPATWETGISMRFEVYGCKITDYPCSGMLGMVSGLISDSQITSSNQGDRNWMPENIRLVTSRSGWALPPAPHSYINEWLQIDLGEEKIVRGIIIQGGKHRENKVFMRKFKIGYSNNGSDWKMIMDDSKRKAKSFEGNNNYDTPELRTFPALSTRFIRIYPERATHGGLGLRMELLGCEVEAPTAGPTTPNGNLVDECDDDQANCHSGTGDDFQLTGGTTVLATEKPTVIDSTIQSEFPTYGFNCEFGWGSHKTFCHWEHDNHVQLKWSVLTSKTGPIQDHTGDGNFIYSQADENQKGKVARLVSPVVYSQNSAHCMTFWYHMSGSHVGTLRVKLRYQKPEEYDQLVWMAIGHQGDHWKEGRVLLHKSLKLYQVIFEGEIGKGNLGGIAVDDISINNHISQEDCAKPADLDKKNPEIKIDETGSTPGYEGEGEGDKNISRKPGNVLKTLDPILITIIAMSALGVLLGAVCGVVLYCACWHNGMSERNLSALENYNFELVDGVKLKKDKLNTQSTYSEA
Yeast superoxide = reduction of superoxide in aged yeast, primary screen, HTS | S. cerevisiae aged cells, superoxide DHE fluorescence; active compounds read low | superoxide response (% of plate mean), % at 10 µM | hit rate 0.18% among 330,000 | AID 2690, 2010;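 active means superoxide response under a set limit, about three screen SD below normal, cut at about 65% in these data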;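 further: yeast aged for seven days with compound at 30 °C before DHE staining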
AI-2 QS mod = Vibrio harveyi AI-2 quorum sensing modulators, primary screen, JMH597 strain, luminescence/OD600 ratio | hit rate 0.4% among 300,000 | activity change, % at 7.5 µM | Vibrio harveyi JMH597 AI-2 luminescence/OD600 ratio, 9 h; active compounds read low; strain lacks LuxN and CqsS sensors; 0 = neutral-control median | AID 2094, 2009; in the data active means activity change below about -75%, passing the limit was not always enough; inconclusive means no clear call, values can overlap the other calls;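 further: luminescence divided by OD600 gain over 9 h not by final OD600 alone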
T cruzi inh = inhibitors of intracellular T. cruzi growth, primary screen, luminescence, NIH3T3 host cells. T. cruzi beta-gal in NIH3T3, 90 h. inhibition, % (test concentration not listed). hit rate 1.4% among 300,000. AID 1885, 2009;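 active means mean inhibition across valid replicates above about 55%, limit read from the data; inconclusive means mean below that limit but half or more replicates reach it; inactive means mean below it, under half of replicates reach it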;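 further: signal also drops with host cell toxicity which is not excluded here; higher percent means less beta-gal luminescence so fewer parasites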
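Assay system: NIH/3T3 fibroblasts plus reporter T. cruzi. Amount: NIH/3T3 cells, 5,000 per well. Buffer or medium: DMEM, 2% fetal bovine serum. Doses: compound pinned at 50 nL/well, DMSO. Schedule: ≥90 h infection period, 3 h prior cell attachment. Signal: luminescent β-galactosidase signal after 60 min lysis. Read-out: parasite load inhibition, %.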
Numbers stand for hits; - = inactive; ? = inconclusive; . = no result given.

SMILES | HIF act | V-ATPase pH | NRP1-CendR mod | Yeast superoxide | AI-2 QS mod | T cruzi inh
Cn1c(C(=O)OC(C(=O)NC2CCCC2)c2cccnc2)cc2sccc21 (stereo unspecified) | - | - | - | - | - | 65
CCOC(=O)C1=C(CC)Nc2ccccc2N=C1NC(=O)Nc1ccc(Cl)c(Cl)c1 | - | - | - | - | - | 61
Cc1cc(=O)[nH]c(SCCCOc2ccc(F)cc2)n1 | - | - | - | - | - | -
COC(=O)c1cccc(NC(=O)/C=C/c2ccc3c(c2)OCO3)c1 | - | - | - | - | - | -
COc1cc(CNc2ccc(N3CCCC3)cc2)cc(Cl)c1OC | - | - | - | - | - | 73
Cc1ccccc1C(=O)Oc1cc(N)n(S(C)(=O)=O)n1 | - | - | 18 | - | - | -
COc1cccc(OCC(O)CN2CCN(CCN3C(=O)c4cccc5cccc(c45)C3=O)CC2)c1 (stereo unspecified) | - | - | - | - | - | 70
CCOC(=O)C1=C(C)NC(=S)NC1c1cc(C)sc1C (stereo unspecified) | - | - | - | - | - | -
COc1ccc(/C=C/C(=O)c2ccc([N+](=O)[O-])o2)cc1OC | - | . | . | . | - | -
Cc1cc2ccccc2n1CCNC(=O)COc1ccccc1 | - | - | - | - | - | 58
CCN1CCN(C(=O)c2ccccc2NS(=O)(=O)c2ccc(Cl)cc2)CC1 | - | - | - | - | - | -
Cc1cccc(C(=O)c2c(N)sc3c2CCC(C)C3)c1 (stereo unspecified) | - | - | - | - | - | -
COC(=O)c1cccc(Nc2cc(C)nc(-c3ccccc3O)n2)c1 | . | - | - | - | - | 58
CCc1nc(N2CCN(C(=O)c3ccco3)CC2)c2c3c(sc2n1)CCCC3 | 498.6 | - | - | - | - | -
Oc1ccc(Cl)cc1CNCc1ccc(Cl)cc1 | . | - | - | - | . | .
C[n+]1cccc2cccc([O-])c21 | . | - | 28 | . | . | .
Cc1nc(S/C(=C/c2ccc(-c3ccc(Cl)cc3)o2)C(=O)O)n[nH]1 | - | - | 36.1 | - | - | -
NC(=S)NN=Cc1ccc(-c2ccc(S(=O)(=O)Nc3ncccn3)cc2)o1 | . | - | - | - | . | .
CN(c1ccccc1)S(=O)(=O)CS(=O)(=O)N(C)c1ccccc1 | . | - | - | . | . | .
O=C1C(Cl)=C(Nc2ccc(O)cc2)C(=O)c2ccccc21 | - | - | - | - | - | 63
O=C(O)CCNc1ccc(NCCC(=O)O)c2c1C(=O)c1ccccc1C2=O | - | - | 46 | - | - | -
Nc1nonc1C(=O)NCCN=Cc1cc(Cc2ccccc2)cc(Br)c1O | - | - | - | - | -149 | -
O=c1cc(-c2c(F)c(F)c(F)c(F)c2F)oc2ccccc12 | - | - | - | - | - | -
COc1cc(/C=C/c2nc(N)nc(-c3ccccc3O)n2)cc(OC)c1OC | - | - | - | - | - | -
C/C(Cn1nnc([N+](=O)[O-])n1)=N\NC(=O)c1cccc(Cl)c1 | . | - | - | - | - | 57
SMILES | HIF act | V-ATPase pH | NRP1-CendR mod | Yeast superoxide | AI-2 QS mod | T cruzi inh
COc1ccc(-c2csc(NC(CO)c3nc4ccccc4n3CCCO)n2)cc1 (stereo unspecified) | - | - | 26 | - | - | -
Cc1ccccc1S(=O)(=O)/N=C(/c1ccccc1)N(C)C | - | - | - | - | - | -
CN(c1ccccc1)P(=O)(N(C)c1ccccc1)N(C)c1ccccc1 | - | - | - | - | - | 66
O=S(=O)(c1ccccc1)N1CCN(c2ncccn2)CC1 | - | - | - | - | - | -
O=C(c1cccc(S(=O)(=O)N2CCCC2)c1)N1CCN(c2ncccn2)CC1 | - | - | - | - | - | -
Cc1ccc(Cn2cccc(NC(=O)CCC3CCCC3)c2=O)cc1 | - | - | - | - | - | -
COc1ccccc1COc1ccc2c(C)c(CC(=O)O)c(=O)oc2c1C | - | - | 36 | - | - | -
O=C(COC(=O)c1ccc(F)cc1F)NCCNC(=O)COC(=O)c1ccc(F)cc1F | - | - | - | - | - | -
CC(C)[C@H](Nc1ncnc2c1oc1ccccc12)C(=O)O | - | - | - | - | - | -
COc1ccc(N2CCN(CC(=O)Nc3ccc(-n4cnnn4)cc3)CC2)cc1 | - | - | - | - | - | -
COc1ccc(Cc2noc(CN3CCCN(Cc4ccc(F)cc4)CC3)n2)cc1OC | - | - | - | - | - | 78
O=C(N/N=C/c1ccncc1)c1ccccc1OCc1ccc(Br)cc1 | - | - | - | - | - | 71
O=C(c1ccccc1-c1ccccc1)N1CCCC1 | - | - | - | - | - | -
O=C(NCc1ccccn1)c1ccc(NS(=O)(=O)c2ccccc2)cc1 | - | - | 22 | - | - | -
Cc1cc(C)nc(SCC(=O)NNC(=O)c2ccccc2C)n1 | - | - | - | 65 | - | -
O=C(Nc1ccccc1)C1=C(c2ccccc2)S(=O)(=O)CCS1(=O)=O | - | - | - | . | ? | 69.3
O=C(Oc1c(CN2CCOCC2)cc(Cl)c2cccnc12)c1ccccc1F | - | - | - | - | - | 74
O=C(Nc1ccc2c(c1)CCC2)c1ccc(F)c(S(=O)(=O)N2CCOCC2)c1 | - | - | 25 | - | - | -
Cc1c(Cl)cccc1NC(=S)N=Nc1c(O)n(CN2CCOCC2)c2ccccc12 | - | - | - | - | - | 62.6
N=c1c2c(-c3ccccc3)c(-c3ccccc3)n(Cc3ccco3)c2ncn1Cc1ccccc1 | - | - | - | - | - | -
O=C1c2cc([N+](=O)[O-])cc3cc([N+](=O)[O-])cc(c23)C(=O)N1c1ccccn1 | - | - | 28 | - | - | -
COc1ccccc1OCC(=O)N1CCCCCC1 | . | - | - | . | . | .
C/C(=N\N1CCN(C2c3ccccc3-c3ccccc32)CC1)c1cccnc1 | - | - | - | - | - | -
COc1ccc(CNC(=O)c2cc(C3CC3)on2)cc1 | - | - | - | - | - | -
CCCCN(C)CCNC(=O)c1ccc(Cn2c(=S)[nH]c3ccc(Br)cc3c2=O)cc1 | - | - | - | - | - | 77
CN1CCc2c(sc(NC(=O)c3ccc4ccccc4c3)c2C(N)=O)C1 | - | - | - | - | - | 55
Cc1ccc(NC2=Nc3ccccc3CS2)cc1 | - | - | - | - | - | -
CCc1nc2c(OCc3cccc(Cl)c3)cccn2c1N(C)C(=O)c1ccc(OC)cc1 | . | . | - | . | . | .
CCOC(=O)N(C)c1c(CC)nc2c(OCCOc3ccccc3)cccn12 | . | . | - | . | . | .
